Laboratory results from paper PMC6118327 (Biochimica et biophysica acta. Biomembranes, 2017).

Molecular target: T1, mUCP3 (Mus musculus, UniProt P56501)
T1 sequence (P56501 1-308): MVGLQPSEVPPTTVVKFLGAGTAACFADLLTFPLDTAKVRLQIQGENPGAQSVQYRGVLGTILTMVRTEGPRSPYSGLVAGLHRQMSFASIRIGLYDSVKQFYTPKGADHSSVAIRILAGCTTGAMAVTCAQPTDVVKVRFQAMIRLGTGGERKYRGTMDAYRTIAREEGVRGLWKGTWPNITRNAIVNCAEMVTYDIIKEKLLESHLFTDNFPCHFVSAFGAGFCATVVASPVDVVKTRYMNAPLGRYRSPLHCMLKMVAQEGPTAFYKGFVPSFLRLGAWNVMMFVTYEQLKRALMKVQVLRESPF
Format: biochemical
Conditions: extraction of FA from the membrane
Summary of the method: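 Recombinant mouse protein reconstituted into DOPC/DOPE/CL (45:45:10) liposomes. Bilayers formed at 1.5 mg/ml lipid, 6 μg protein/mg lipid, AA 10 or 15 mol%. Run in 50 mM Na₂SO₄/10 mM MES/10 mM Tris/0.6 mM EGTA, pH 7.35, 32°C. I/V recorded −50 to +50 mV, including with 2 mM ATP. G from linear fit at 0 mV gives relative conductance. IC50 and maximum inhibition come from a four-parameter logistic fit. AA-dependence tested at 1 mM ATP, 2 mM ADP, 5 mM AMP. Mean ± SD, ≥3 experiments.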

- membrane total conductance after addition of α-cyclodextrin: decrease of membrane total conductance
SMILES: OC[C@H]1O[C@@H]2O[C@H]3[C@H](O)[C@@H](O)[C@@H](O[C@H]4[C@H](O)[C@@H](O)[C@@H](O[C@H]5[C@H](O)[C@@H](O)[C@@H](O[C@H]6[C@H](O)[C@@H](O)[C@@H](O[C@H]7[C@H](O)[C@@H](O)[C@@H](O[C@H]1[C@H](O)[C@H]2O)O[C@@H]7CO)O[C@@H]6CO)O[C@@H]5CO)O[C@@H]4CO)O[C@@H]3CO [α-cyclodextrin, alpha-cyclodextrin]
